Our source for the cytotoxicity values is ChEMBL document CHEMBL4513216, “Probing the Open Global Health Chemical Diversity Library for Multistage-Active Starting Points for Next-Generation Antimalarials” (ACS Infect Dis, 2020).

A short description of this data set: Toxicity liver stage against HepG2, at 10uM. The class given is cell-based. Further details: test concentration 10 uM, cell line HepG2-A16-CD81EGFP. As to conditions: human, HepG2-A16-CD81EGFP cells; read-out: INHIBITION
In a few lines:
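Uninfected HepG2-A16-CD81EGFP cells, 3 × 10^3 per well, 1536-well, plated on prespotted compound at 10 μM final, parasite-free screening media added to match infected plates; puromycin 10 μM positive, DMSO 0.5% negative; run in parallel with 48 h PbLuc assay at 37 °C, 5% CO2; viability by CellTiter-Glo luminescence, normalized to controls.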
In the case of `COc1cccc(CN2CC[C@H](c3nnc(C)o3)C2)c1`, the cytotoxicity at 10 µM was -0.902%.
For `CCCC(O)CN1CCC(=O)N(Cc2ccccc2)Cc2ccccc21` (stereo unspecified), the cytotoxicity at 10 µM came out at 5.24%.
For `COCCn1/c(=N\C(=O)CN(C)S(C)(=O)=O)sc2cc(C)ccc21` the value was -11.7%; for `Cc1c(Cl)cccc1S(=O)(=O)NCC(O)c1cccn1C` (stereo unspecified), -5.15%.
For the compound `CNC(=O)CN1C(=O)CCC12CCCN(Cc1ccccc1F)C2` (stereo unspecified), the cytotoxicity at 10 µM came to 4.76%.
As to `O=C(c1cscn1)N1CCCC12CCCN(S(=O)(=O)c1ccccc1)C2` (stereo unspecified), the cytotoxicity at 10 µM stood at 4.35%.
Consider `COc1cc(N2CC[C@@H](OC)[C@@H]2Cc2ccccc2)ncn1`, for which the cytotoxicity at 10 µM is -138%.
For the compound `O=C(C1CCCC1)N1CCO[C@@H]2CNC[C@@H]21`, the cytotoxicity at 10 µM turned out to be 8.34%.
For `CN1CCN(C(=O)c2cc3c(s2)CCN3C(=O)C2CC2)CC1` the value was 8.52%; for `CN(C)C(=O)N1CCC2(CC1)COCCN(c1ncccn1)C2`, 8.42%; for `c1coc(CN2CC[C@@H]3O[C@@H](COCC4CCOCC4)CC[C@@H]32)c1`, -142%.
Under `Cc1c(C(=O)O)cnn1-c1ccc(-c2nc(C(C)(C)C)no2)cn1` stands 7.19%; under `COCc1ncn2c1CN(C(=O)C1CC=CC1)CC2`, -5.09%.
Under `COc1ccccc1N1CCN(C(=O)Cn2nc(C)c(Cl)c2C)CC1` stands 0.808%.
`O=C(Nc1cc(-c2cccnc2)no1)C1CCC1`: the cytotoxicity at 10 µM turned out to be 2.82%.
For `CC1(Cc2ccc(Cl)cc2)Cc2cc(CCC(=O)O)ccc2O1` (stereo unspecified) the value was 2.79%; for `COCCN(C)C(=O)c1ccccc1-n1cc(CN(C)C)cn1`, -29.5%; for `COCC(=O)N1CCCC(Cc2cnc(-c3c(C)n[nH]c3C)cn2)C1` (stereo unspecified), -4.51%.
For `Cc1nc2ccccn2c1CC(=O)N[C@@H]1CCC[C@@H](N2CCCC2)[C@@H]1O`, the cytotoxicity at 10 µM was -5.13%.
For `NS(=O)(=O)CCNC(=O)CCc1cc(Br)cs1` the value was -3.39%; for `CCc1nc(CSCc2csc(CS(C)(=O)=O)n2)cs1`, -6.79%; for `CC1CCCCN1C(=O)COc1nc(C(C)(C)C)no1` (stereo unspecified), -3.22%.
For the compound `CN1CCOC(CNCC(=O)NCCc2ccc3c(c2)OCCO3)C1` (stereo unspecified), the cytotoxicity at 10 µM is -10.2%.
Under `CC(C)CCN(c1cn[nH]c1)S(=O)(=O)c1cccc(C#N)c1` stands 7.95%; under `CC(C)c1noc(C(C)N2CCN(CCc3ccncc3)CC2)n1` (stereo unspecified), 2.16%; under `CNS(=O)(=O)Cc1ccc(CNc2ccc(C#N)cn2)cc1`, -6.87%.
Under `O=C(c1c[nH]c(=O)c(Cl)c1)N1CCc2ccccc2C1` stands -11.1%.
In the case of `O=C(NCCc1nnc2n1CCC2)c1ccccc1OC1CCCC1`, the cytotoxicity at 10 µM was -2.27%.
For `Cc1ccc(NC(=O)CN2CCC(OCC3CCCO3)CC2)c(C)c1` (stereo unspecified) the value was -1.7%; for `NC(=O)CN1CCC(NC(=O)N2CCCC2c2ccsc2)CC1` (stereo unspecified), 1.91%.
Under `CC(=O)NCCNC(=O)NCCc1c(C)cc(C)cc1C` stands 6.02%.
Turning to `Cc1cccc(C)c1OCC(=O)NC(C)c1nnc2n1CCC2` (stereo unspecified), the cytotoxicity at 10 µM is -3.09%.
Turning to `CN(CC(N)=O)C(=O)c1cn(-c2ccc(Br)cc2)cn1`, the cytotoxicity at 10 µM is 6.85%.
In the case of `CN(CCc1ccccn1)C(=O)C(c1cccnc1)N1CCOCC1` (stereo unspecified), the cytotoxicity at 10 µM is 2.03%.
For `COc1ccc(-n2cc(CCO)cn2)cc1C(N)=O` the value was 5.97%; for `Cc1cc(C[C@@H]2COC[C@@H]2NC(=O)CN2CCCCCC2)on1`, 1.29%.
Under `CO[C@H]1CN(Cc2cc(Cn3cncn3)c(C)cc2C)CC[C@H]1N` stands -7.29%; under `Cc1nn(C)c(C)c1CCC(=O)N1CC(c2cccnc2)C1`, -4.84%; under `CCC(C)N(CC)C(=O)c1ccc2[nH]nnc2c1` (stereo unspecified), 10.5%.
Under `CN(Cc1cccc(C(N)=O)c1)Cc1nc2c(cnn2C)c(=O)[nH]1` stands -2.97%; under `CCn1nc2c(cc1=O)CN(Cc1nc(C)c(C)o1)CC2`, -3.59%; under `CCc1nnc(CN2CCCC2Cn2cc(C)cn2)o1` (stereo unspecified), -6.64%.
As to `O=C(NCC1CCCOC1)c1ccc(-c2ccccc2)[nH]c1=O` (stereo unspecified), the cytotoxicity at 10 µM is -12.2%.
For `Cc1nn(C)c(Cl)c1C1CCCN1C(=O)c1ccoc1C` (stereo unspecified) the value was -8.18%.
Under `Cc1ccccc1SCC(=O)NS(=O)(=O)c1ccc2c(c1)OCCO2` stands -1.22%; under `Cc1cc(NC(=O)CN2CCC(N(C)Cc3ncc(C)o3)C2)n(C)n1` (stereo unspecified), -6.49%.
For `Cc1ccc(C(=O)NCc2ccnc(N(C)C)c2)c(C)c1`, the cytotoxicity at 10 µM is -11.1%.
Turning to `CC(C)(C)c1nc(CN2CCOC(Cn3cccn3)C2)no1` (stereo unspecified), the cytotoxicity at 10 µM was -18.5%.
Take `Cn1ccc(C(=O)NCc2ccc(N3CCOCC3)nc2)cc1=O`: the cytotoxicity at 10 µM is -14.3%.
Consider `Cc1ncccc1CNCC1CCN(CC(C)O)CC1` (stereo unspecified), for which the cytotoxicity at 10 µM was -5.59%.
For `Cc1ccc(NC(=O)N(C)Cc2cnn(C)c2)c(C)c1` the value was -10.7%.
As for `COCCN(C)C(C)c1cccc(S(N)(=O)=O)c1` (stereo unspecified), the cytotoxicity at 10 µM was -28%.
With `Cc1nc(C2CCCN(C(=O)c3ccc(S(C)(=O)=O)cc3)C2)no1` (stereo unspecified), the cytotoxicity at 10 µM is -11.3%.
With `Cc1cnn(CC2CCCN2C(=O)c2cc(O)nc3ccccc23)c1` (stereo unspecified), the cytotoxicity at 10 µM is -6.5%.
Under `COCCN1CC(C(=O)NCc2cccnc2-n2cccn2)CC1=O` (stereo unspecified) stands 3.74%.
In the case of `CC(C)c1nnc2n1CCN(C(=O)COc1ccc(C(N)=O)cc1)C2`, the cytotoxicity at 10 µM came out at 0.0102%.
`CCC(O)CN1CCN(C(=O)c2cccc3[nH]ncc23)CC1` (stereo unspecified): the cytotoxicity at 10 µM was -11.2%.
Turning to `COCC(=O)N1CCC2(CCc3ccc(F)cc32)CC1`, the cytotoxicity at 10 µM was -148%.
As to `CC(NCc1ccc(C(N)=O)cc1)c1ccc(Cl)c(Cl)c1` (stereo unspecified), the cytotoxicity at 10 µM is 8.8%.
Take `Cc1nc(CN2C(=O)CCC23CCN(Cc2ccoc2)CC3)cs1`: the cytotoxicity at 10 µM is -0.902%.
Under `CCn1cncc1CN1CCN(CC2(c3ccc(C)cc3)CC2)CC1` stands -10.7%; under `Cc1cc(CN2C[C@@H](N3CCN(C)CC3)[C@H]3OCCC[C@H]32)oc1C`, -132%; under `Cc1ncsc1CN1C[C@@H](OCc2ccccn2)[C@H]2OCCC[C@H]21`, -141%.
As for `CC(C)(C)NC(=O)CN1CCNCC1`, the cytotoxicity at 10 µM is -143%.
For `Cc1nc(CN2Cc3nccn3CC(CN3CCCC3)C2)cs1` (stereo unspecified), the cytotoxicity at 10 µM came to 2.43%.
In the case of `C[C@@H]1CN(CCc2ccccc2)C[C@]12CCN(CC(=O)N(C)C)C2=O`, the cytotoxicity at 10 µM is -4.19%.
For `O=C(CC1CC1)N[C@@H]1CN(c2ncccn2)C[C@@H]2CCCO[C@@H]21`, the cytotoxicity at 10 µM was 9.87%.
For `CN1CCN(C(=O)NC2CCCC2)Cc2cccnc21` the value was -0.123%; for `Cc1nc(CN2CC3(CCN(c4ncc(F)cn4)C3)CC2=O)cs1` (stereo unspecified), 3.25%; for `CN1CCN(C(=O)c2n[nH]c3c2CN(C2CCOCC2)CC3)CC1`, 3.41%.
Under `CCn1cc(-n2cc3nc(N4CCCC4)[nH]cc-3c2=O)cn1` stands 2.77%.
